Experimental data: the array DNA melting data of Ke et al. (doi:10.1101/2024.01.08.574731)

Experiments:
[1] = melting temperature; fluorescence melt of hairpins on a sequencing array, two-state fit, raised by 9.35 °C to match UV melts; conditions: sodium 0.088 M
Outline: (§1)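 Melting temperature and folding enthalpy were derived from bootstrapped two-state fits. The fitted temperatures were raised by 9.35 °C to agree with UV melts, and four replicates were combined by inverse variance. The underlying data were Cy3 fluorescence images of library hairpins, with annealed Cy3 and quencher oligos, on a sequenced MiSeq flow cell in 50 mM Na-HEPES pH 8.0, 25 mM NaCl, taken in 2.5 °C steps up to 60 °C, normalised to pre-quench Cy3 and to control constructs.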

[2] = folding enthalpy; higher = less favourable; fluorescence melt of hairpins on a sequencing array, two-state fit; conditions: sodium 0.088 M
Outline: as §1

Sequence | Tm [1] | folding enthalpy [2]
GCTATCGGAAACGACAGC (((.(((....))).))) | 43.8 °C | -30.9 kcal/mol
GATCCTGCGAGGATC ((((((...)))))) | 53.9 °C | -33.7 kcal/mol
GATCCACACGTGGATC ((((((....)))))) | 59 °C | -35.1 kcal/mol
GTCCCAGGAAACTGGAAC ((.((((....)))).)) | 35.8 °C | -22 kcal/mol
GGCTTAGGAAACTGAGCC ((((.((....)).)))) | 50.4 °C | -44.6 kcal/mol
GCCCCGGCGAAAGCCGGC (((..(((....)))))) | 39.8 °C | -2.7 kcal/mol
GATCACTACTGTGATC ((((((....)))))) | 56.5 °C | -42 kcal/mol
GATTGCGAAAGCAACATC ((((((....)))..))) | 28.5 °C | -9.24 kcal/mol
GCAACCGAAAGGTGATGC ((((((....)))..))) | 43.2 °C | -18.5 kcal/mol
GCACTAGGAAACCAGTGC (((((.(....).))))) | 48.3 °C | -34.1 kcal/mol
GCTCCTCGAAAGAGAAGC (((.(((....))).))) | 46.1 °C | -29.4 kcal/mol
GGCCCTCGAAAGAGTGCC (((.(((....))).))) | 53.3 °C | -44.1 kcal/mol
GACGAGCGAAAGCTGTC (((.(((....)))))) | 53 °C | -32.3 kcal/mol
GCATACGGAAACGCATGC ((((.((....)).)))) | 48.5 °C | -34.5 kcal/mol
GATCCGGGCGCGGATC ((((((....)))))) | 59.8 °C | -39 kcal/mol
GCGGCGGGAAACCGCCAC (.(((((....))))).) | 52.6 °C | -10.5 kcal/mol
GTCAGCGAAAGCTGGGAC ((((((....)))..))) | 40.2 °C | -9.13 kcal/mol
GCTGTCGAAAGACCCAGC ((((((....)))..))) | 34.8 °C | -15.9 kcal/mol
GTCGTCGAAAGACAGGAC ((((((....)))..))) | 41 °C | -18.3 kcal/mol
GCTGTGGGAAACCATAGC (((.(((....))).))) | 50 °C | -22.3 kcal/mol
GCCACCGGAAACAGTGGC (((((.(....).))))) | 52.6 °C | -30.7 kcal/mol
GATCGCCCAGCGATC ((((((...)))))) | 67.4 °C | -32.1 kcal/mol
GATCAGTCACTGATC ((((((...)))))) | 50.1 °C | -39.9 kcal/mol

Sequence | Tm [1] | folding enthalpy [2]
GCTGGGCGAAAGCAGAGC (((..((....))..))) | 49.5 °C | -19.8 kcal/mol
GATCAGCCTTCTGATC ((((((....)))))) | 48.5 °C | -37.9 kcal/mol
GGCACCGAAAGGTCAGCC ((((((....)))..))) | 49.2 °C | -24.2 kcal/mol
CAAGGGAAACCTTG (((((....))))) | 43.9 °C | -27.8 kcal/mol
GTTCTCGAAAGAGATAAC ((((((....)))..))) | 28.8 °C | -13.9 kcal/mol
GAAGCTGGAAACGGCTTC (((((.(....).))))) | 53.4 °C | -42.9 kcal/mol
GAGCGCGAAAGCGGGCTC ((((((....)))..))) | 67.9 °C | -16.2 kcal/mol
GAGGACGAAAGTCTTCTC ((((((....)))..))) | 48 °C | -23 kcal/mol
GCTTTGCGAAAGCAATGC ((.((((....)))).)) | 60.9 °C | -27.5 kcal/mol
CGTGTGCGGAAACGCACG (((..(((....)))))) | 54.5 °C | -6.54 kcal/mol
GGTCGAGCGAAAGCTACC (((..(((....)))))) | 33.3 °C | -11.9 kcal/mol
GGACGCGAAAGCGTTTCC ((((((....)))..))) | 36.4 °C | -9.28 kcal/mol
GTTGAGCGAAAGCTAAC (((.(((....)))))) | 39.8 °C | -15.2 kcal/mol
GCCCCGCGAAAGCCAGGC (((..((....))..))) | 44.8 °C | -20.8 kcal/mol
GAACTAGGAAACTAGTTC (((((((....))))))) | 53.8 °C | -40.2 kcal/mol
GATCAGGTGCCTGATC ((((((....)))))) | 51.6 °C | -37 kcal/mol
GACGGAGAAATCCGTC ((((((....)))))) | 59.1 °C | -38.5 kcal/mol
GGACACCGAAAGGTTTCC (((.(((....))).))) | 48.2 °C | -32.8 kcal/mol
GCTTGTGAAAACAAGC ((((((....)))))) | 63.5 °C | -34.3 kcal/mol
GCAGAGGGAAACCCCTGC ((((.((....)).)))) | 49 °C | -33.7 kcal/mol
GGTTGCGAAAGCAAAACC ((((((....)))..))) | 48.9 °C | -19.5 kcal/mol
GGCTCCACGAAAGTGGCC (((..(((....)))))) | 37.6 °C | -11.8 kcal/mol
GACGGCGCGAAAGCGGTC (((..(((....)))))) | 48.2 °C | -9.91 kcal/mol

Sequence | Tm [1] | folding enthalpy [2]
GCGGCTACCGC ((((...)))) | 57.7 °C | -21 kcal/mol
GATCTTCAGTAAGATC ((((((....)))))) | 40.7 °C | -30.6 kcal/mol
GATCGAGCGCTCGATC ((((((....)))))) | 62.2 °C | -44 kcal/mol
GTTCGTGGAAACACGAAC (((((((....))))))) | 65.8 °C | -39.4 kcal/mol
GCATGGCGAAAGCCGGGC ((..(((....)))..)) | 60.4 °C | -17.7 kcal/mol
GATCTTGACTAAGATC ((((((....)))))) | 49 °C | -44 kcal/mol
GTGAGTCGAAAGACACAC (((.(((....))).))) | 53.8 °C | -43.2 kcal/mol
GGCACAGGAAACCGTGCC (((((.(....).))))) | 56.8 °C | -43.9 kcal/mol
GATCACGACCGTGATC ((((((....)))))) | 63.6 °C | -46.1 kcal/mol
GCATCTGGAAACAGACGC ((.((((....)))).)) | 44.2 °C | -33 kcal/mol
GTCCTTTCGAAAGAAGAC (((..(((....)))))) | 28.5 °C | -15.3 kcal/mol
GCTCACGAAAGTGGCAGC ((((((....)))..))) | 44.6 °C | -14.7 kcal/mol
GGACGCGAAAGCGGTTCC ((((((....)))..))) | 45.7 °C | -11.6 kcal/mol
GTTGTGCGAAAGCAAAAC (((.(((....))).))) | 48.7 °C | -24 kcal/mol
GTGTGCGAAAGCAGCCAC ((((((....)))..))) | 36.1 °C | -13.4 kcal/mol
GGTGCTGGAAACAGCGTC (..((((....))))..) | 41 °C | -12.8 kcal/mol
GATCCCATCAGGGATC ((((((....)))))) | 65.7 °C | -36.3 kcal/mol
GTCAGCGGAAACGCCGAC (((.(((....))).))) | 49.2 °C | -26.9 kcal/mol
GATTCCGGAAACGAAATC ((((.((....)).)))) | 34.3 °C | -31.6 kcal/mol
GGTAAGCGAAAGCTAACC (((.(((....))).))) | 50.1 °C | -33.4 kcal/mol
GTTTTGCCGAAAGGCAAC (((..(((....)))))) | 36 °C | -8.44 kcal/mol
GCAGATGGAAACGTTTGC (((.(.(....).).))) | 28.9 °C | -12.6 kcal/mol
GATCCAGACATGGATC ((((((....)))))) | 58 °C | -39.9 kcal/mol

Sequence | Tm [1] | folding enthalpy [2]
GCGCGCGAAAGCGAACGC ((((((....)))..))) | 60 °C | -22.9 kcal/mol
GTCATCCGAAAGGAAGAC (((.(((....))).))) | 49.3 °C | -29.9 kcal/mol
GCCAAAGGAAACTCTGGC ((((.((....)).)))) | 35.4 °C | -32.6 kcal/mol
GAAGCGGGAAACCACTTC ((((.((....)).)))) | 41.8 °C | -32.1 kcal/mol
CGTCCGGAAACGGTCACG ((((((....)))..))) | 35.2 °C | -13.9 kcal/mol
GGGTCACGAAAGTGTCCC (((.(((....))).))) | 59.6 °C | -39.8 kcal/mol
GGCGTCGAAAGACGTGCC ((((((....)))..))) | 51.1 °C | -12 kcal/mol
GATCAGCTGTCTGATC ((((((....)))))) | 50.3 °C | -38.9 kcal/mol
GAACCGCGAAAGCGATTC (((.(((....))).))) | 47.8 °C | -24.8 kcal/mol
GGGTCTCGAAAGAGTCCC (((.(((....))).))) | 53.8 °C | -36.9 kcal/mol
GCTAGGGGAAACTCTAGC (((((.(....).))))) | 47.7 °C | -34.8 kcal/mol
GATCTGCTGACAGATC ((((((....)))))) | 50.5 °C | -39.7 kcal/mol
GACACGGGAAACCGTGCC (.(((((....))))).) | 48.4 °C | -13.8 kcal/mol
GGGGACGAAAGTCCTCCC ((((((....)))..))) | 48.3 °C | -10.8 kcal/mol
GCCTTCGAAAGAAGAGGC ((((((....)))..))) | 46 °C | -23.4 kcal/mol
GTGTACGAAAGTACTCAC ((((((....)))..))) | 35.7 °C | -11.4 kcal/mol
GGACGAGGAAACCCGTCC (((((.(....).))))) | 54.2 °C | -39.1 kcal/mol
GCTGCGTCGAAAGACAGC (((..(((....)))))) | 47.1 °C | -14.5 kcal/mol
GTAGTGGGAAACTGCTAC ((((..(....)..)))) | 36.8 °C | -23.4 kcal/mol
GATATCGCGAAAGCGATC (((..(((....)))))) | 35.2 °C | -7.08 kcal/mol
GCGTCGCGAAAGCATCGC (((..((....))..))) | 53.8 °C | -17.9 kcal/mol
GGAGTCCGAAAGGAATCC (((.(((....))).))) | 56.4 °C | -41.5 kcal/mol
GTGAACGCGAAAGCGCAC (((..(((....)))))) | 42.3 °C | -14.8 kcal/mol
